Measured values published in ChEMBL document CHEMBL4359883, “4(1H)-quinolone derivatives overcome acquired resistance to anti-microtubule agents by targeting the colchicine site of β-tubulin” (Eur J Med Chem, 2019).
The source made the active and inactive calls. The rule behind the calls is not given here.

Tests used:
CL1-0 [1] = experiment: Antiproliferative activity against human CL1-0 cells assessed as reduction in cell viability after 72 hrs by MTS assay; format: functional, cell-based; conditions: CL1-0, 72 h
Procedure, shortened: (§1)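 Cells plated at 2000/well, cultured overnight, then exposed to a range of compound concentrations for 72 h. MTS reagent added for 1–4 h at 37 °C and absorbance read at 490 nm. Cultured in RPMI 1640 or DMEM with 10% heat-inactivated FBS under 5% CO2. Data are the mean of three determinations.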

NCI-H1975 [2] = experiment: Antiproliferative activity against human NCI-H1975 cells assessed as reduction in cell viability after 72 hrs by MTS assay; format: functional, cell-based; conditions: NCI-H1975, 72 h; procedure, shortened: as §1
BT-549 = experiment: Antiproliferative activity against human BT549 cells assessed as reduction in cell viability after 72 hrs by MTS assay; format: functional, cell-based; conditions: BT-549, 72 h; procedure, shortened: as §1
Hs-578T = experiment: Antiproliferative activity against human Hs578T cells assessed as reduction in cell viability after 72 hrs by MTS assay; format: functional, cell-based; procedure, shortened: as §1
MDA-MB-231 = experiment: Antiproliferative activity against human MDA-MB-231 cells assessed as reduction in cell viability after 72 hrs by MTS assay; format: functional, cell-based; conditions: MDA-MB-231, 72 h; procedure, shortened: as §1
[3] = Antiproliferative activity against human 37T cells assessed as reduction in cell viability after 72 hrs by MTS assay; format: functional, cell-based; procedure, shortened: as §1
[4] = Antiproliferative activity against human OECM1 cells assessed as reduction in cell viability after 72 hrs by MTS assay; format: functional, cell-based; conditions: OECM1, 72 h; procedure, shortened: as §1
KB = experiment: Antiproliferative activity against human KB cells assessed as reduction in cell viability after 72 hrs by MTS assay; format: functional, cell-based; procedure, shortened: as §1
CCRF-CEM = experiment: Antiproliferative activity against human CCRF-CEM cells assessed as reduction in cell viability after 72 hrs by MTS assay; format: functional, cell-based; procedure, shortened: as §1
[5] = Cytotoxicity against human bronchial epithelial cells assessed as reduction in cell viability after 72 hrs by MTS assay; format: cell-based
Procedure, shortened: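 Cells plated at 2000 per well, cultured overnight, then exposed to a range of compound concentrations for 72 h. MTS reagent added, 1–4 h at 37 °C, absorbance read at 490 nm. Mean of three determinations.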

NCI-H1975 [6] = experiment: Antiproliferative activity against human NCI-H1975 cells assessed as reduction in colony formation after 14 days by crystal violet staining based assay; format: functional, cell-based
Procedure, shortened: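 Seeded at 1000 cells/well, cultured overnight, then treated with 12.5–200 nM for 14 days. Colonies fixed in 3.7% paraformaldehyde, stained with 0.04% crystal violet and dissolved in DMSO, then absorbance read at 590 nm. Mean ± SD.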

NCI-H1975 [7] = experiment: Induction of apoptosis in human NCI-H1975 cells assessed as bax protein expression after 24 hrs by immunoblotting analysis; format: functional, cell-based
CL1-0 [8] = experiment: Cell cycle arrest in human CL1-0 cells assessed as increase in cell population at G2/M phase after 24 hrs by propidium iodide-staining based flow cytometry; format: functional
Procedure, shortened: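 Cells treated for 24 h, then trypsinized and fixed overnight in ice-cold 70% ethanol. Stained for 30 min with propidium iodide (10 µg/mL) plus RNase (20 µg/mL), and DNA content measured by flow cytometry. Mean ± SD.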

CL1-0 [9] = experiment: Induction of mitotic arrest in human CL1-0 cells assessed as increase in phospho-histone H3 expression at 20 to 40 nM after 24 hrs by immunoblotting analysis; format: functional, cell-based
CL1-0 [10] = experiment: Induction of cell cycle arrest in human CL1-0 cells assessed as accumulation at mitotic phase after 24 hrs by high content imaging analysis; format: functional, cell-based
Procedure, shortened: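 Cells exposed for 24 h, stained for phospho-histone H3 (S10), and imaged by high-content imaging. Mitotic index taken as the fraction of p-HH3-positive cells. Mean ± SD.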

Tubulin (Homo sapiens) [11] = molecular target: T1, Tubulin (Homo sapiens) (UniProt P68371+Q9H4B7+P0DPH7+P68366+Q13509+Q71U36+P04350+Q3ZCM7+P07437+P68363+Q9BQE3+Q6PEY2+Q13885+Q9BVA1+Q9BUF5); experiment: Induction of microtubule depolymerization in human CL1-0 cells at 20 nM after 6 hrs by DAPI staining based DAPI staining based confocal microscopic analysis; format: cell-based
Procedure, shortened: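 Cells exposed for 6 h, fixed in 3.7% paraformaldehyde, permeabilized with 0.1% Triton X-100. Stained with anti-α-tubulin (1:1000) overnight at 4 °C, FITC secondary 1 h at 37 °C, nuclei counterstained with DAPI. Imaged by confocal laser scanning microscopy.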

[12] = molecular target: Tubulin beta (Homo sapiens) (UniProt P68371+Q9H4B7+Q13509+P04350+Q3ZCM7+P07437+Q13885+Q9BVA1+Q9BUF5+A6NNZ2); experiment: Binding affinity to beta tubulin in human NCI-H1975 cells incubated for overnight by immunoblotting based pull down assay; format: cell-based
Procedure, shortened: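 H1975 lysate in RIPA buffer with protease inhibitors incubated overnight at 4 °C with compound-conjugated magnetic beads or control beads. Beads washed five times with PBS, and bound proteins detected by SDS-PAGE immunoblotting with ECL.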

Tubulin (Homo sapiens) [13] = molecular target: T1, Tubulin (Homo sapiens); experiment: Binding affinity to tubulin (unknown origin) assessed as increase in Beta-col fragment production at 100 uM after 30 mins by coomassie brilliant blue staining based trypsin proteolysis assay; format: protein-complex assay
Procedure, shortened: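 Tubulin (1 mg/mL) preincubated with 100 µM compound for 30 min at 30 °C in 0.1 M MES, 1 mM MgCl2, 1 mM EGTA, pH 6.9. Trypsin added at 25 µg/mL (1:40 w/w) for 10 min on ice. Fragments resolved on 15% SDS-PAGE, stained with Coomassie and quantified by densitometry.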

Tubulin (Homo sapiens) [14] = molecular target: T1, Tubulin (Homo sapiens); experiment: Binding affinity to tubulin (unknown origin) assessed as reduction in colchicine fluorescence after 1 hr in presence of colchicine by fluorescence based assay; format: protein-complex assay
Procedure, shortened: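 Tubulin (3 µM) mixed with colchicine (3 µM) and incubated with varying compound concentrations in PEM buffer, pH 6.9, for 1 h at 37 °C. Fluorescence read at ex 365/em 435 nm; mean ± SD.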

[15] = Antiproliferative activity against human KBtax cells assessed as reduction in cell viability after 72 hrs by MTS assay; format: functional, cell-based; procedure, shortened: as §1
[16] = Selectivity index, ratio of IC50 for human KBtax cells to IC50 for human KB cells; format: functional
[17] = Antiproliferative activity against human KB/VCR cells assessed as reduction in cell viability after 72 hrs by MTS assay; format: functional, cell-based; procedure, shortened: as §1
[18] = Selectivity index, ratio of IC50 for human KB/VCR cells to IC50 for human KB cells; format: functional
[19] = Antiproliferative activity against human CCRF-CEM/VBL cells assessed as reduction in cell viability after 72 hrs by MTS assay; format: functional, cell-based; procedure, shortened: as §1
[20] = Selectivity index, ratio of IC50 for human CCRF-CEM/VBL cells to IC50 for human CCRF-CEM cells; format: functional
[21] = Toxicity in Balb/c mouse xenografted with human KBtax cells assessed as effect on body mass at 8 mg/kg, ip administered 3 times per week and measured after 21 days; format: organism-based; conditions: in vivo, 504 h
Procedure, shortened: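 KBtax cells (1×10^7) injected subcutaneously into right flank of 6-week-old BALB/c nude mice; after tumor establishment, compounds dissolved in DMSO given intraperitoneally three times a week for 21 days alongside DMSO vehicle group (n = 5 per group). Body mass recorded before each dose.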

Homo sapiens = organism: Homo sapiens; experiment: Effect on p-gp expression in human KBtax cells at 30 to 60 nM after 24 hrs by immunoblotting analysis; format: functional, cell-based

Row | Compound | IC50 (NCI-H1975 [2]) [nM] | IC50 (BT-549) [nM] | IC50 (Hs-578T) [nM] | IC50 (MDA-MB-231) [nM] | IC50 [3] [nM] | IC50 (KB) [nM] | IC50 (CCRF-CEM) [nM] | IC50 [15] [nM] | Ratio IC50 [16] | IC50 [17] [nM] | Ratio IC50 [18] | IC50 [19] [nM] | Ratio IC50 [20] | also measured
1 | CCOC(=O)c1ccc2nc(-c3ccccc3)cc(O)c2c1 | 33 | 33 | 41 | 55 | 34 | 37 | 45 | 30 | 0.81 | 37 | 1 | 44 | 0.97 | IC50 (CL1-0 [1]): 16 nM; IC50 [4]: 52 nM; IC50 [5]: > 10000 nM; Activity (NCI-H1975 [6]): Active; Activity (NCI-H1975 [7]): Dose-dependent effect; Activity (CL1-0 [8]): Dose-dependent effect; Activity (CL1-0 [9]): Active; Activity (CL1-0 [10]): Dose-dependent effect; Activity (Tubulin (Homo sapiens) [11]): Active; Activity [12]: Active; Activity (Tubulin (Homo sapiens) [13]): Active; Activity (Tubulin (Homo sapiens) [14]): Dose-dependent effect
2 | CCOC(=O)c1ccc2[nH]c(-c3cccc(F)c3)cc(=O)c2c1 | 24 | 21 | 34 | 35 | 22 | 34 | 20 | 30 | 0.88 | 35 | 1 | 16 | 0.8 | Activity [21]: Non-Toxic; Activity (Homo sapiens): inactive
